ChEMBL document CHEMBL4715736, “Identification of anticancer agents based on the thieno[2,3-b]pyridine and 1H-pyrazole molecular scaffolds” (2016)

Experiments:
Assay type in all cases: functional
[1] = system: RPMI-8226; experiment: Growth inhibition of human RPMI-8226 cells assessed as cell growth at 0.01 uM incubated for 48 hrs by sulforhodamine B assay relative to control; conditions: read-out: Activity
[2] = system: A549; experiment: Growth inhibition of human A549/ATCC cells assessed as cell growth at 0.01 uM incubated for 48 hrs by sulforhodamine B assay relative to control; conditions: read-out: Activity
Outline: (§1)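 NCI Developmental Therapeutics Program NCI60 panel. Compounds that were active in the 10 µM one-dose screen went on to dose–response testing. Growth at each concentration is expressed relative to untreated control (100%). GI50 (concentration giving 50% of maximal inhibition of proliferation) and TGI (concentration giving total growth inhibition) were derived from the curves.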

[3] = system: SF-268; experiment: Growth inhibition of human SF-268 cells assessed as cell growth at 0.01 uM incubated for 48 hrs by sulforhodamine B assay relative to control; conditions: read-out: Activity
[4] = system: Malme-3M; experiment: Growth inhibition of human Malme-3M cells assessed as cell growth at 0.01 uM incubated for 48 hrs by sulforhodamine B assay relative to control; conditions: read-out: Activity
[5] = system: M14; experiment: Growth inhibition of human M14 cells assessed as cell growth at 0.01 uM incubated for 48 hrs by sulforhodamine B assay relative to control; conditions: read-out: Activity
[6] = system: IGROV-1; experiment: Growth inhibition of human IGROV-1 cells assessed as cell growth at 0.01 uM incubated for 48 hrs by sulforhodamine B assay relative to control; conditions: read-out: Activity
[7] = system: SK-OV-3; experiment: Growth inhibition of human SK-OV-3 cells assessed as cell growth at 0.01 uM incubated for 48 hrs by sulforhodamine B assay relative to control; conditions: read-out: Activity
[8] = system: MDA-MB-468; experiment: Growth inhibition of human MDA-MB-468 cells assessed as cell growth at 0.01 uM incubated for 48 hrs by sulforhodamine B assay relative to control; conditions: read-out: Activity
[9] = system: HCT-15; experiment: Growth inhibition of human HCT-15 cells assessed as cell growth at 0.1 uM incubated for 48 hrs by sulforhodamine B assay relative to control; conditions: read-out: Activity
[10] = system: HT-29; experiment: Growth inhibition of human HT-29 cells assessed as cell growth at 0.1 uM incubated for 48 hrs by sulforhodamine B assay relative to control; conditions: read-out: Activity
[11] = system: MDA-MB-435; experiment: Growth inhibition of human MDA-MB-435 cells assessed as cell growth at 0.1 uM incubated for 48 hrs by sulforhodamine B assay relative to control; conditions: read-out: Activity
[12] = system: UACC-257; experiment: Growth inhibition of human UACC-257 cells assessed as cell growth at 0.1 uM incubated for 48 hrs by sulforhodamine B assay relative to control; conditions: read-out: Activity
[13] = system: OVCAR-4; experiment: Growth inhibition of human OVCAR-4 cells assessed as cell growth at 0.1 uM incubated for 48 hrs by sulforhodamine B assay relative to control; conditions: read-out: Activity
[14] = system: NCI-H522; experiment: Growth inhibition of human NCI-H522 cells assessed as cell growth at 1 uM incubated for 48 hrs by sulforhodamine B assay relative to control; conditions: read-out: Activity
[15] = system: COLO 205; experiment: Growth inhibition of human COLO 205 cells assessed as cell growth at 1 uM incubated for 48 hrs by sulforhodamine B assay relative to control; conditions: read-out: Activity; outline: as §1
[16] = system: HCT-15; experiment: Growth inhibition of human HCT-15 cells assessed as cell growth at 1 uM incubated for 48 hrs by sulforhodamine B assay relative to control; conditions: read-out: Activity
[17] = system: KM12; experiment: Growth inhibition of human KM12 cells assessed as cell growth at 1 uM incubated for 48 hrs by sulforhodamine B assay relative to control; conditions: read-out: Activity
[18] = system: SW-620; experiment: Growth inhibition of human SW-620 cells assessed as cell growth at 1 uM incubated for 48 hrs by sulforhodamine B assay relative to control; conditions: read-out: Activity
[19] = system: Hs-578T; experiment: Growth inhibition of human Hs-578T cells assessed as cell growth at 1 uM incubated for 48 hrs by sulforhodamine B assay relative to control; conditions: read-out: Activity
[20] = system: NCI-H23; experiment: Growth inhibition of human NCI-H23 cells assessed as cell growth at 100 uM incubated for 48 hrs by sulforhodamine B assay relative to control; conditions: read-out: Activity
[21] = system: SNB-75; experiment: Growth inhibition of human SNB-75 cells assessed as cell growth at 100 uM incubated for 48 hrs by sulforhodamine B assay relative to control; conditions: read-out: Activity
[22] = system: U-251; experiment: Growth inhibition of human U-251 cells assessed as cell growth at 100 uM incubated for 48 hrs by sulforhodamine B assay relative to control; conditions: read-out: Activity
[23] = system: UACC-257; experiment: Growth inhibition of human UACC-257 cells assessed as cell growth at 100 uM incubated for 48 hrs by sulforhodamine B assay relative to control; conditions: read-out: Activity
[24] = system: OVCAR-8; experiment: Growth inhibition of human OVCAR-8 cells assessed as cell growth at 100 uM incubated for 48 hrs by sulforhodamine B assay relative to control; conditions: read-out: Activity
[25] = system: TK-10; experiment: Growth inhibition of human TK-10 cells assessed as cell growth at 100 uM incubated for 48 hrs by sulforhodamine B assay relative to control; conditions: read-out: Activity
[26] = system: MCF7; experiment: Growth inhibition of human MCF7 cells assessed as cell growth at 100 uM incubated for 48 hrs by sulforhodamine B assay relative to control; conditions: read-out: Activity
[27] = system: K562; experiment: Growth inhibition of human K562 cells incubated for 48 hrs by sulforhodamine B assay
Outline: (§2)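 NCI60 panel at the NCI Developmental Therapeutics Program. Only compounds active in the 10 µM screen went to dose-response testing. GI50, the concentration giving 50% of maximal inhibition of proliferation, and TGI, the concentration giving total growth inhibition, were derived from the dose-response curves.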

[28] = system: HOP-62; experiment: Growth inhibition of human HOP-62 cells incubated for 48 hrs by sulforhodamine B assay; outline: as §2
[29] = system: NCI-H460; experiment: Growth inhibition of human NCI-H460 cells incubated for 48 hrs by sulforhodamine B assay; outline: as §2
[30] = system: HCT-15; experiment: Growth inhibition of human HCT-15 cells incubated for 48 hrs by sulforhodamine B assay; outline: as §2
[31] = system: U-251; experiment: Growth inhibition of human U-251 cells incubated for 48 hrs by sulforhodamine B assay
Outline: (§3)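 NCI DTP 60-line human tumour panel. Dose-response curves were run only for ligands active in the initial 10 µM screen. GI50 (concentration giving 50% of maximal inhibition of proliferation) and TGI (concentration giving total growth inhibition) were derived from these curves.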

[32] = system: A498; experiment: Growth inhibition of human A498 cells incubated for 48 hrs by sulforhodamine B assay; conditions: for CC50: read-out: LC50 (the source's name); outline: as §1
[33] = system: RXF 393; experiment: Growth inhibition of human RXF 393 cells incubated for 48 hrs by sulforhodamine B assay; conditions: for CC50: read-out: LC50 (the source's name); outline: as §3
[34] = system: Hs-578T; experiment: Growth inhibition of human Hs-578T cells incubated for 48 hrs by sulforhodamine B assay; conditions: for CC50: read-out: LC50 (the source's name); outline: as §2
[35] = system: BT-549; experiment: Growth inhibition of human BT-549 cells incubated for 48 hrs by sulforhodamine B assay; conditions: for CC50: read-out: LC50 (the source's name); outline: as §1

COc1cccc(NC(=O)c2sc3nc4c(cc3c2N)CN(Cc2ccccc2)CC4)c1 showed a growth at 0.01 µM [1] of 98%, a growth at 0.01 µM [2] of 96% and a growth at 0.01 µM [3] of 99%. It also gave a growth at 0.01 µM [4] of 97%, a growth at 0.01 µM [5] of 96% and a growth at 0.01 µM [6] of 101%. The growth at 0.01 µM [7] was 92%, the growth at 0.01 µM [8] was 92% and the growth at 0.1 µM [9] was 95%. For the same molecule, the growth at 0.1 µM [10] was 103%, the growth at 0.1 µM [11] was 91% and the growth at 0.1 µM [12] was 91%. For the same molecule, the growth at 0.1 µM [13] was 93%, the growth at 1 µM [14] was 74% and the growth at 1 µM [15] was 92%. The growth at 1 µM [16] was 49%, the growth at 1 µM [17] was 64% and the growth at 1 µM [18] was 57%. The growth at 1 µM [19] was 72%, the growth at 100 µM [20] was -19% and the growth at 100 µM [21] was -61%. For the same molecule, the growth at 100 µM [22] was -54%, the growth at 100 µM [23] was 21% and the growth at 100 µM [24] was -2%. For the same molecule, the growth at 100 µM [25] was -55%, the growth at 100 µM [26] was 3% and the GI50 [27] was 0.53 µM. The LC50 (concentration killing 50% of cells) [27] was over 100 µM, the TGI [27] was over 100 µM and the GI50 [28] was 1.83 µM. It also gave an LC50 [28] of 41.1 µM, a TGI [28] of 6.47 µM and a GI50 [29] of 4.18 µM. It also gave an LC50 [29] of over 100 µM, a TGI [29] of 30.9 µM and a GI50 [30] of 0.93 µM. It also gave an LC50 [30] of over 100 µM, a TGI [30] of over 100 µM and a GI50 [31] of 2.74 µM. For the same molecule, the LC50 (concentration killing 50% of cells) [31] was 88.7 µM, the TGI [31] was 19.2 µM and the GI50 [32] was 3.82 µM. The TGI [32] was 24.4 µM, the CC50 [32] was over 100 µM and the GI50 [33] was 2.71 µM. For the same molecule, the TGI [33] was 12.9 µM, the CC50 [33] was over 100 µM and the GI50 [34] was 2.14 µM. It also gave a TGI [34] of 23 µM, a CC50 [34] of over 100 µM and a GI50 [35] of 2.83 µM. It also gave a TGI [35] of 26.2 µM and a CC50 [35] of over 100 µM.

Cc1cccc(NC(=O)c2sc3nc4c(cc3c2N)C(=O)CCC4)c1 gave a growth at 0.01 µM [1] of 99%, a growth at 0.01 µM [2] of 92% and a growth at 0.01 µM [3] of 99%. For the same molecule, the growth at 0.01 µM [4] was 91%, the growth at 0.01 µM [5] was 93% and the growth at 0.01 µM [6] was 100%. It also gave a growth at 0.01 µM [7] of 90%, a growth at 0.01 µM [8] of 93% and a growth at 0.1 µM [9] of 48%. For the same molecule, the growth at 0.1 µM [10] was 70%, the growth at 0.1 µM [11] was 4% and the growth at 0.1 µM [12] was 58%. It also gave a growth at 0.1 µM [13] of 82%, a growth at 1 µM [14] of -35% and a growth at 1 µM [15] of -17%. For the same molecule, the growth at 1 µM [16] was 24%, the growth at 1 µM [17] was 19% and the growth at 1 µM [18] was 19%. It also gave a growth at 1 µM [19] of 11%, a growth at 100 µM [20] of 12% and a growth at 100 µM [21] of 1%. The growth at 100 µM [22] was -43%, the growth at 100 µM [23] was -16% and the growth at 100 µM [24] was -30%. It also gave a growth at 100 µM [25] of -23%, a growth at 100 µM [26] of -56% and a GI50 [27] of 0.144 µM. The LC50 (concentration killing 50% of cells) [27] was over 100 µM, the TGI [27] was over 100 µM and the GI50 [28] was 0.331 µM. The LC50 [28] was over 100 µM, the TGI [28] was at least 100 µM and the GI50 [29] was 0.286 µM. For the same molecule, the LC50 [29] was over 100 µM, the TGI [29] was at least 100 µM and the GI50 [30] was 0.27 µM. It also gave an LC50 [30] of over 100 µM, a TGI [30] of over 100 µM and a GI50 [31] of 0.261 µM. The LC50 (concentration killing 50% of cells) [31] was at least 100 µM, the TGI [31] was at least 100 µM and the GI50 [32] was 0.139 µM. It also gave a TGI [32] of 0.701 µM, a CC50 [32] of over 100 µM and a GI50 [33] of 0.167 µM. The TGI [33] was at least 100 µM, the CC50 [33] was over 100 µM and the GI50 [34] was 0.256 µM. For the same molecule, the TGI [34] was 40.9 µM, the CC50 [34] was over 100 µM and the TGI [35] was at least 100 µM. The CC50 [35] was over 100 µM.
